Screening results from PubChem.
The list is not random: actives were taken first. Their share in the collection is about 2.3%.
TRPC4 block = inhibitors of mouse TRPC4 channel, primary screen, Fluo4 calcium, HEK293 TRPC4beta/mu-opioid cells | Short transient receptor potential channel 4 (Mus musculus), Q9QUQ5 | DAMGO-evoked Fluo4 calcium flux; active compounds read low | 0.39% of 300,000 active | B-score at 10 µM;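 active = B-score over 3 SD under the library average, no early fluorescence shift, positive overall ratio signal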
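Test system – stable TRPC4beta/mu-opioid receptor HEK293 cells · Probe or stimulus – DAMGO, a submaximal dose followed by a maximal one · Dosing – one concentration per compound · Signal – Fluo4 calcium fluorescence by kinetic imaging, 5 s 1 Hz baseline · Evaluation – per-well B score of integrated baseline-normalized Fluo4 ratio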
TRPC4 PAM = positive allosteric modulators of TRPC4, primary screen, cell-based, mouse TRPC4beta, HEK293 mu-opioid, Fluo-4 calcium. Short transient receptor potential channel 4 (Mus musculus), Q9QUQ5. DAMGO EC20, Fluo-4 Ca2+ flux; active compounds read high. B-score at 10 µM. 0.42% of 310,000 active. AID 2227, 2009;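 active = B-score of calcium response area above 5 SD of library B-scores, with initial fluorescence ratio within 5 SD of library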
TRPC6 activator = mouse TRPC6 channel activators, primary screen, cell-based, HEK293, membrane potential dye. HEK293-TRPC6 membrane potential dye fluorescence; active compounds read high. 0.13% of 310,000 active. AID 2550, 2010. B-score at 10 µM;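 active = B-score of the integrated fluorescence ratio above library mean plus 3 SD, and starting fluorescence ratio within library mean plus 5 SD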;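 also: higher score means more depolarization so channel activation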
Target sequence (Q61143 whole entry, looked up): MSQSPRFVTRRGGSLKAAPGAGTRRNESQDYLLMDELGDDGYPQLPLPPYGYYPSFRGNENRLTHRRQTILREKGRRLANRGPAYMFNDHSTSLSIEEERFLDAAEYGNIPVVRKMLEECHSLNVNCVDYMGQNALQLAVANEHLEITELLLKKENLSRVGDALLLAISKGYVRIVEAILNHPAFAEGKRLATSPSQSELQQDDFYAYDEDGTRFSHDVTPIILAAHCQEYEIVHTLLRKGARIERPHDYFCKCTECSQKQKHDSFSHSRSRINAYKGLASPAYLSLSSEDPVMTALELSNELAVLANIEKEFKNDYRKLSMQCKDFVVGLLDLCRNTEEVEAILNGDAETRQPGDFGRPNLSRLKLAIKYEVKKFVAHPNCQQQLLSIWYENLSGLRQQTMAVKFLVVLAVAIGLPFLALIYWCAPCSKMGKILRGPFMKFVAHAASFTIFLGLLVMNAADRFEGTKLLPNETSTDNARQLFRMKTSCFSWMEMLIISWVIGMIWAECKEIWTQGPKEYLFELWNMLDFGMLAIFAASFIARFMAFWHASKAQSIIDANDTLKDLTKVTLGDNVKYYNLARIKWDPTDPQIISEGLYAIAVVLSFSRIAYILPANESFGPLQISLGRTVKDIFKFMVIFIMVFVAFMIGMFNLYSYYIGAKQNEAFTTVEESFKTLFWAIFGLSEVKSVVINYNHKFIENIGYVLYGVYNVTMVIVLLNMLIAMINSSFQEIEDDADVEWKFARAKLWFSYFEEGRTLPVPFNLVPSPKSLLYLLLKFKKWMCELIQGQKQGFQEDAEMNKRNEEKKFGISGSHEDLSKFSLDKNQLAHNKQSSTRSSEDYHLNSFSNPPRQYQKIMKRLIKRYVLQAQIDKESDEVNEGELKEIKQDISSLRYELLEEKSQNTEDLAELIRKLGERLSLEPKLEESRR
TRPC6 inhibitor = mouse TRPC6 channel inhibitors, primary screen, cell-based, HEK293, membrane potential dye | Short transient receptor potential channel 6 (Mus musculus), Q61143 | ACh-evoked depolarization; active compounds read low | B-score at 10 µM | 1.1% of 310,000 active;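 active = B-score under library mean minus 3 SD, initial fluorescence not abnormally high, positive integrated signal ratio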;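 also: B-score derived from integrated fluorescence ratio over the kinetic read; more negative B-score means stronger inhibition of depolarization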
TRPC4 agonist = activators of mouse TRPC4 channel, primary screen, Fluo4 calcium, HEK293 TRPC4beta/mu-opioid cells. Fluo4 calcium fluorescence; active compounds read high. B-score at 10 µM. 0.49% of 310,000 active;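 active = B-score above 5 SD of library B-scores, and initial fluorescence ratio not above library mean plus 5 SD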;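 also: positive B-score marks a calcium rise read as TRPC4 activation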
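Assay system: HEK293 stable line with TRPC4beta plus mu-opioid receptor. Times: dye 45 min RT, read 110 s. Measured by: kinetic Fluo4 calcium fluorescence. Measure: B score of integrated ratio. Controls: assay buffer as low control, maximal DAMGO as high control.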
Large screens that a line does not name were inactive.

COc1ccc(CC2(CO)COc3ccccc3C2=O)cc1 (centres undefined)	none
COC(=O)c1sc(-c2ccc(C(C)(C)C)cc2)cc1NC(=O)c1ccccc1C(=O)O	TRPC4 PAM 12
COCCn1c(SCc2ccc(F)cc2)nc2ccccc2c1=O	TRPC4 block -6
O=C(c1ccccc1)N(Cc1ccc(F)cc1)Cc1nc2ccccc2c(=O)[nH]1	TRPC4 PAM 12
CCCn1c(NCc2ccc(C)o2)nc2ccccc21	TRPC4 block -6
CC(=O)c1cccc(CN(C)CC2CCCN(CCc3ccccc3C)C2)c1 (centres undefined)	none
COC(=O)c1sc(NC(=S)NC(=O)c2ccccc2C)nc1C	TRPC4 agonist 49
CS(=O)(=O)Nc1ccc(C2=NN(C(=O)c3cccc(F)c3)C(c3cccs3)C2)cc1 (centres undefined)	none
O=C(C1CCCN(Cc2ccncc2)C1)N1CCc2ccccc2C1 (centres undefined)	TRPC4 agonist 164
CN(CCOc1ccccc1)CC(O)COc1ccccc1 (centres undefined)	TRPC4 block -6
CS(=O)(=O)c1cccc(S(=O)(=O)N2CCCCCC2)c1	none
CNC(=S)N1CCN(C(c2ccccc2)c2ccccc2)CC1	TRPC4 block -6, TRPC4 agonist 50
Cc1cc(C)c(S(=O)(=O)NCc2cccnc2)c(C)c1	none
COc1cccc(C(=O)NC2CCCN(C3Cc4ccccc4C3)C2)c1OC (centres undefined)	TRPC4 agonist 90
C/C(=N\N1CCN(C)CC1)c1ccc(Cl)c(Cl)c1	TRPC4 PAM 15
S=C(NC1CCCC1)N1CCN(c2ncccn2)CC1	none
CN(C)CCN(C(=O)c1ccc2c(c1)CCCC2)c1nc2c(F)cccc2s1	none
COc1ccc(CC2(CO)CCN(C/C=C/c3ccccc3OC)CC2)cc1	TRPC4 block -6
Cc1cc(C)cc(NC(=O)N2CCN(S(C)(=O)=O)CC2)c1	none
COc1ccc(NC(=S)NCC(c2ccco2)N2CCCC2)cc1 (centres undefined)	none
COc1ccc(CN(C)CCc2ccccn2)cc1OC	none
CCCCNc1nc(=S)[nH]c2cc(OC)c(OC)cc12	TRPC4 block -8
CC(=O)N1CCN(Cc2nc(C(c3ccccc3)c3ccccc3)no2)CC1	none
CCOc1ccc2ccccc2c1CNCCc1ccc(S(N)(=O)=O)cc1	TRPC4 block -6
COc1ccc(C(=S)N2CCOCC2)cc1OC(=O)c1ccc([N+](=O)[O-])cc1[N+](=O)[O-]	none
COc1ccc(S(=O)(=O)N2CCCCCC2)cc1NC(=O)c1ccccc1	none
Cc1cc(C(=O)N/N=C\c2cc(C(C)(C)C)ccc2O)n[nH]1	TRPC4 block -6
COc1cc(CNc2ccc3[nH]c(=O)[nH]c3c2)ccc1OCc1ccccc1Cl	TRPC4 PAM 12
Cc1cc(OCCCn2ccnc2)cc(C)c1Cl	TRPC4 agonist 104
CCOC(=O)c1c(NC(=O)c2ccccc2C)sc2c1CC(C)(C)OC2	TRPC4 PAM 11
COc1ccc(CCC(=O)N/N=C/c2ccc3c(c2)OCO3)cc1	none
O=C(NCc1cccc(Cl)c1)C1CCC(=O)N(CCCN2CCCC2=O)C1 (centres undefined)	none
O=C(NC(=O)c1ccccc1)OCCN1C(=O)c2ccccc2C1=O	none
CCN(CC)CC(C)CNC(=O)CN1C(=O)CSc2ccc(S(=O)(=O)N3CCOCC3)cc21 (centres undefined)	none
O=C(C[n+]1cc(-c2ccc(Cl)c(Cl)c2)n2c1CCC2)N1c2ccccc2Sc2ccccc21	TRPC4 block -6
